KCNQ1 block: inhibitors of human KCNQ1 channel, primary screen, cell-based, thallium flux, high-throughput; Potassium voltage-gated channel subfamily KQT member 1 (Homo sapiens), P51787; CHO-K1 KCNQ1, FluxOR thallium flux fluorescence; stronger effect = higher value; B-score at 10 µM; actives 1.3% (n = 310,000);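 active means compounds whose thallium flux B-score, printed positive for inhibition, exceeds three library SD while starting fluorescence stays within three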;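 further: channel opened by potassium depolarization with thallium stimulus after 20 min compound exposure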
Target sequence (P51787 whole entry, looked up): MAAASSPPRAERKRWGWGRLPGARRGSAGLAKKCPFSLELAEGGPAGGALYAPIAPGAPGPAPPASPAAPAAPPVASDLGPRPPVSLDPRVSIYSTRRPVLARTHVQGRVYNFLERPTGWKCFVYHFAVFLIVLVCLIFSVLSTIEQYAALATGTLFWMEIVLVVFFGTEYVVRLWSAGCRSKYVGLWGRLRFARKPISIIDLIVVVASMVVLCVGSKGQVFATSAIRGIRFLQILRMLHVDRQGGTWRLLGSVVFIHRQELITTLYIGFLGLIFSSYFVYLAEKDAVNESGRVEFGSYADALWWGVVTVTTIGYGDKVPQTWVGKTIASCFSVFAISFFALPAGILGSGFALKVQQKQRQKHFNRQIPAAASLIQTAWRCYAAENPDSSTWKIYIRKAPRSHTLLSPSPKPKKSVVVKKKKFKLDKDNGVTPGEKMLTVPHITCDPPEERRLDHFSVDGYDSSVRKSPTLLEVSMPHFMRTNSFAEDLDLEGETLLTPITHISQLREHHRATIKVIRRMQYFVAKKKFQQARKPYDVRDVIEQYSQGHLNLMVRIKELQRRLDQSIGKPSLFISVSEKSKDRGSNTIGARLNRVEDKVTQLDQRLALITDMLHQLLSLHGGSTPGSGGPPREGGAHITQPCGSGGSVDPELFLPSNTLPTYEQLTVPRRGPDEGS
KCNK3 inh: human KCNK3 channel inhibitors, primary screen, CHO cells, FluxOR thallium flux, B-score | FluxOR fluorescence; stronger effect = lower value | B-score at 10 µM | actives 0.84% (n = 340,000) | Potassium channel subfamily K member 3 (Homo sapiens), O14649;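 active means B-score under library mean minus 4 SD, starting fluorescence ratio at most library mean plus 5 SD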;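 further: more negative B-score means stronger inhibition of thallium flux through KCNK3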
Kir21 block: inhibitors of mouse Kir2.1 inward-rectifier potassium channel. Inward rectifier potassium channel 2 (Mus musculus), P35561. HEK293-Kir2.1, FluxOR thallium flux fluorescence; stronger effect = lower value. B-score at 10 µM. actives 0.85% (n = 310,000). AID 1672, 2009;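 active means fluorescence ratio B-score at or below minus 3 SD of library scores, with starting-brightness B-score within 2 SD, cut at about -4.2 in these data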;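 further: channel flux triggered by added potassium and thallium sulfate stimulus; B-score of peak minus minimum fluorescence over baseline after thallium stimulus; more negative B-score means stronger Kir2.1 block with less thallium influx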
KCNQ1 act: potentiators or activators of KCNQ1 channel, primary screen, cell-based, thallium flux, high-throughput; B-score at 10 µM; CHO-K1 KCNQ1, thallium flux FluxOR fluorescence; stronger effect = higher value; Potassium voltage-gated channel subfamily KQT member 1 (Homo sapiens), P51787; actives 0.35% (n = 310,000);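 active means fluorescence ratio B-score, a plate-corrected score, at least three library SD, with initial intensity B-score within 5 SD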
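System: CHO-K1 cells stably expressing KCNQ1 / Medium: assay buffer for compound exposure, DMSO matched across wells / Reagent: thallium- and potassium-containing depolarizing buffer / Compound: one concentration, matched DMSO / Incubation: 20 min compound pretreatment at room temperature / Measured by: kinetic FluxOR fluorescence, 10 s baseline plus 110 s post-stimulus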
hERG protect: hERG rescue from dofetilide block, primary screen, cell-based, CHO-hERG, FluxOR thallium flux, dofetilide IC70. dofetilide IC70 present. activation (rescue from dofetilide block), less the hit threshold, % at 10 µM. actives 0.51% (n = 310,000);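 active means activation above the mean of controls blocked by dofetilide plus 5 SD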;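 further: thallium influx through hERG after potassium depolarization seen as dye fluorescence rise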
KCNK9 inh: KCNK9 potassium channel inhibitors, primary screen, HEK293 cells, thallium flux. Potassium channel subfamily K member 9 (Homo sapiens), Q9NPC2. FluxOR thallium flux fluorescence; stronger effect = lower value. B-score at 10 µM. actives 1.2% (n = 310,000). AID 488922, 2010;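 active means ratio B-score over 3 SD below the library mean, with starting fluorescence within 5 SD of its mean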;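 further: negative B-score means less thallium flux so channel inhibition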
KCNQ1 block val: KCNQ1 potassium channel inhibitors, confirmation, cell-based, Tl flux, duplicate | inhibition, % at 10 µM | shares compounds with KCNQ1 block | AID 588353, 2011 | actives 93% (n = 1,600) | KCNQ1 cell line, FluxOR thallium flux fluorescence;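 active means primary screen active, with duplicate mean exceeding buffer control mean plus 3 SD of buffer wells, cut at about 28% in these data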;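 further: 0% = buffer control ratio and 100% = XE991 inhibitor control ratio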
CHO Tl flux: thallium flux effects in parental CHO cells, counter-screen for KCNQ1 inhibitor project, cell-based, Tl flux. shares compounds with KCNQ1 block. parental CHO-K1, FluxOR thallium flux fluorescence ratio; stronger effect = lower value; zero means no signal rise above baseline. fluorescence ratio (Tl flux) at 10 µM. actives 21% (n = 1,600);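 active means mean of duplicate thallium-flux fluorescence ratios in parental host cells more than 5 SD below the buffer control mean, cut at about 0.38 in these data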;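 further: ratio is peak minus minimum fluorescence divided by baseline fluorescence; actives read low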
KCNQ1 APC inh: KCNQ1 channel inhibitors, confirmation, orthogonal assay, cell-based, automated electrophysiology | shares compounds with KCNQ1 block | KCNQ1-CHO cells, automated patch clamp current | calls only at 10 µM | actives 20% (n = 490) | AID 624120, 2012;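 active means KCNQ1 current drop exceeding 3 SD of negative control wells, seen in both duplicate runs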;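 further: steady state current during a 2 s step from -80 to +40 mV; negative values mean current inhibition and positive values mean potentiation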
KCNQ2 inh: KCNQ2 channel inhibition, selectivity assay for KCNQ1 inhibitor project, cell-based; shares compounds with KCNQ1 block; KCNQ2 cells, FluxOR thallium flux fluorescence; inhibition, % at 10 µM; actives 71% (n = 1,600); AID 651746, 2012;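 active means mean percent inhibition of the KCNQ2 thallium signal more than 5 SD above the buffer-only control wells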;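 further: KCNQ2 expressed in CHO cells; 0% = buffer control wells and 100% = XE-991 inhibitor control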
KCNQ1 KCNE1 spec: KCNQ1/KCNE1 channel inhibition, selectivity assay for KCNQ1 inhibitor project, CHO-K1 cells, thallium flux, FluxOR; inhibition, % at 10 µM; FluxOR thallium flux fluorescence; actives 77% (n = 1,600); shares compounds with KCNQ1 block; AID 652147, 2013;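 active means mean percent inhibition of duplicate wells above the buffer-only control mean plus 3 SD of those controls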;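 further: 0% = buffer only wells and 100% = XE-991 inhibitor control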
Numbers without * were called inactive; i = inactive; / = no result shown; + = active, no number. This is a sample that favours compounds with a hit; in the whole collection about 3.7% have one here.

SMILES	KCNQ1 block	KCNK3 inh	Kir21 block	KCNQ1 act	hERG protect	KCNK9 inh	KCNQ1 block val	CHO Tl flux	KCNQ2 inh	KCNQ1 KCNE1 spec	others
O=C(OCc1ccccc1)c1cccc(-c2nnc(-c3ccccc3)o2)c1	i	i	-0.52	i	-34	i	/	/	/	/
O=c1oc2c(-c3cccc(F)c3)cc(O)cc2s1	11*	i	0.07	i	-12	i	74*	0.51	i	64%*
Cc1nn(-c2ccccc2)c(/N=C/c2ccccc2O)c1-c1ccccc1	6*	i	0.28	i	-12	i	119*	0.43	109%*	166%*	KCNQ1 APC inh=i
Cc1cc(C)c(N2CCN(S(=O)(=O)N3CCCCCC3)CC2)c(C)c1	7*	i	-0.51	i	-13	i	126*	0.44	115%*	118%*
Cc1ccc2nc(C)c3c(c2c1)SCC3	i	i	0.35	i	-8	i	/	/	/	/
O=C(Nc1ccc(OC(F)F)c(Cl)c1)Nc1ccc2c(c1)OCO2	7*	i	-1.6	i	-3	i	84*	0.45	i	i
Cc1c(C(=O)NC(C(C)C)C(C)C)cccc1[N+](=O)[O-]	i	i	-0.84	i	-10	i	/	/	/	/
COC(=O)CCS(=O)(=O)c1nc(-c2ccccc2)cc(C(F)(F)F)n1	8*	i	-4.6*	i	-16	i	26*	0.46	80%*	62%*
COc1ccc(/C=C/c2ccc3c(Br)ccc(O)c3n2)cc1	i	i	-0.05	i	-8	i	/	/	/	/
OCCN=C1CCCc2c1[nH]c1ccc(Br)cc21	i	i	0.77	i	-10	i	/	/	/	/
CCOC(=O)C1CCN(C(=O)CN2C(=O)c3cccnc3Oc3ccccc32)CC1	i	i	0.03	i	-6	i	/	/	/	/
CCN1C(=O)c2cccc3c(NC(=O)c4ccccc4)ccc1c23	i	i	0.1	i	-2	i	/	/	/	/
Cc1ccc(-c2n[nH]c(=S)n2/N=C/c2ccc(C)o2)cc1	6*	i	-0.71	i	-6	i	0	0.52	i	i
CN(C)NC1=CC(=[N+]2CCCC2)CC(C)(C)C1	i	i	0.42	i	-12	i	/	/	/	/
S=C(NCc1ccco1)Nc1ccc(Oc2ccccc2)cc1	8*	i	-0.01	i	-18	i	45*	0.43	59%*	66%*
Oc1cccc(NC(=S)Nc2ccc(SC(F)F)cc2)c1	10*	i	-0.11	i	-13	i	68*	0.53	i	90%*
